Consider two compounds from ChEMBL document CHEMBL2331168, “Anticonvulsant evaluation of aminoalkanol derivatives of 2- and 4-methylxanthone” (Bioorg Med Chem, 2013).

Data set [1] can be described thus: Neurotoxicity in ip dosed albino mouse assessed as minimal motor impairment after 1 hr by rotorod test. Format: toxicity, organism-based. The settings on record: in vivo. The method in brief: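 TD50, with 95% confidence intervals, was the ip dose causing neurotoxicity in 50% of male albino mice. Deficit was judged on the rotorod: a 1 in. knurled rod at 6 rpm, where failure to hold on for 1 min in each of three trials counted as deficit. Read at the stated time after dosing.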

In data set [2] the test system is Mus musculus. The data set can be described thus: Protective index, ratio TD50 for albino mouse to ED50 for albino mouse by subcutaneous pentetrazole-induced seizure test after 0.5 hrs. Format: functional.
In data set [3] the test system is Mus musculus. The data set can be described thus: Anticonvulsant activity in ip dosed albino mouse assessed as protection against subcutaneous pentetrazole-induced seizures after 0.5 hrs. Format: functional.
Data set [4] is filed under the species Mus musculus. The data set can be described thus: Protective index, ratio TD50 for albino mouse to ED50 for albino mouse by maximal electroshock-induced seizure test after 0.5 hrs. Format: functional. The gist of the method: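 Protective index was calculated as mouse ip TD50 (rotorod) divided by mouse ip MES ED50, both obtained by quantitative dose-response testing at the stated post-dose time.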
Background: Protection in the maximal electroshock model is a classic sign of anticonvulsant action.

Data set [5] concerns Mus musculus. The data set can be described thus: Anticonvulsant activity in ip dosed albino mouse assessed as protection against maximal electroshock-induced seizures after 0.5 hrs. Format: functional. The method in brief: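 ED50, with 95% confidence intervals, was the ip dose protecting 50% of mice in the MES test. It was measured at the stated post-dose time in male albino mice given suspensions in 0.5% methylcellulose. MES used 60 Hz, 50 mA, 0.2 s corneal stimulation, and the endpoint was abolition of hindlimb tonic extension.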

The subject of data set [6] is Rattus norvegicus. The data set can be described thus: Anticonvulsant activity in Sprague-Dawley rat assessed as protection against maximal electroshock-induced seizures at 30 mg/kg, po after 1 hr. Format: functional, organism-based. Set-up: dose 30 mg/kg. The method in brief:
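Male Sprague-Dawley rats dosed orally at 30 mg/kg and tested at 0.25, 0.5, 1, 2 and 4 h. Seizures were induced by 60 Hz alternating current at 150 mA for 0.2 s through corneal electrodes, after a drop of 0.9% NaCl in each eye. Protection meant abolition of hindlimb tonic extension. Reported as protected/tested, usually 4 rats per time point.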

Data set [7] relates to Mus musculus. The data set can be described thus: Neurotoxicity in albino mouse assessed as minimal motor impairment at 100 mg/kg, ip after 4 hrs by rotorod test. Format: toxicity, organism-based. The arrangement: dose 100 mg/kg, route intraperitoneal. Conditions: in vivo. The method in brief: (§1)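 Male albino mice (Carworth Farms No. 1) were dosed ip with suspensions in 0.5% methylcellulose and put on a 1 in. knurled rod rotating at 6 rpm at set times after dosing. Neurotoxicity meant failure to stay on the rod for at least 1 min in each of three trials. Scored as impaired/tested.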
In general terms: In the rotarod test animals must keep their balance on a rotating rod.

Data set [8] concerns Mus musculus. The data set can be described thus: Neurotoxicity in albino mouse assessed as minimal motor impairment at 30 mg/kg, ip after 4 hrs by rotorod test. Format: toxicity, organism-based. The arrangement: dose 30 mg/kg, route intraperitoneal. The settings on record: in vivo. The gist of the method: as §1
The subject of data set [9] is Mus musculus. In words: Neurotoxicity in albino mouse assessed as minimal motor impairment at 100 mg/kg, ip after 0.5 hrs by rotorod test. Format: toxicity, organism-based. Set-up: dose 100 mg/kg, route intraperitoneal. Conditions: in vivo. The method in brief:
as §1

For data set [10], the system named is Mus musculus. The data set can be described thus: Anticonvulsant activity in albino mouse assessed as protection against subcutaneous pentetrazole-induced seizures at 300 mg/kg, ip after 4 hrs. Format: functional, organism-based. Set-up: dose 300 mg/kg. The method in brief:
(§2)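 Male albino mice (Carworth Farms No. 1) received compound ip in 0.5% methylcellulose, then pentetrazole 85 mg/kg sc in 0.9% NaCl at 0.5 or 4 h. Mice were watched for at least 30 min. Protection meant no threshold seizure, defined as a single clonic spasm lasting at least 5 s. Scored as protected/tested.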

Data set [11] deals with Mus musculus. The data set can be described thus: Anticonvulsant activity in albino mouse assessed as protection against subcutaneous pentetrazole-induced seizures at 100 mg/kg, ip after 4 hrs. Set-up: dose 100 mg/kg. Format: functional, organism-based. The method in brief: as §2
Data set [12] concerns Mus musculus. In words: Anticonvulsant activity in albino mouse assessed as protection against subcutaneous pentetrazole-induced seizures at 300 mg/kg, ip after 0.5 hrs. Format: functional, organism-based. The arrangement: dose 300 mg/kg. The method in brief: as §2
Data set [13] has as its system Mus musculus. The data set can be described thus: Anticonvulsant activity in albino mouse assessed as protection against subcutaneous pentetrazole-induced seizures at 30 mg/kg, ip after 4 hrs. Format: functional, organism-based. Set-up: dose 30 mg/kg. The method in brief: as §2
For data set [14], the system named is Mus musculus. The data set can be described thus: Anticonvulsant activity in albino mouse assessed as protection against subcutaneous pentetrazole-induced seizures at 100 mg/kg, ip after 0.5 hrs. Set-up: dose 100 mg/kg. Format: functional, organism-based. The method in brief: as §2
Data set [15] relates to Mus musculus. In words: Anticonvulsant activity in albino mouse assessed as protection against subcutaneous pentetrazole-induced seizures at 30 mg/kg, ip after 0.5 hrs. Format: functional, organism-based. The arrangement: dose 30 mg/kg. The gist of the method: as §2
Data set [16] relates to Mus musculus. The data set can be described thus: Anticonvulsant activity in albino mouse assessed as protection against maximal electroshock-induced seizures at 300 mg/kg, ip after 4 hrs. Format: functional, organism-based. Set-up: dose 300 mg/kg. The method in brief:
(§3)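 Male albino mice (Carworth Farms No. 1) were given the compound ip as a suspension in 0.5% methylcellulose at 3–300 mg/kg. MES testing was at 0.5 and 4 h, sometimes also at 0.25 and 1 h. Current was 60 Hz, 50 mA, 0.2 s via corneal electrodes, with saline eye drops. Protection meant no hindlimb tonic extension, scored as protected/tested.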

The test system of data set [17] is Mus musculus. In words: Anticonvulsant activity in albino mouse assessed as protection against maximal electroshock-induced seizures at 100 mg/kg, ip after 4 hrs. Format: functional, organism-based. The arrangement: dose 100 mg/kg. The method in brief:
as §3

Data set [18] relates to Mus musculus. The data set can be described thus: Anticonvulsant activity in albino mouse assessed as protection against maximal electroshock-induced seizures at 30 mg/kg, ip after 4 hrs. Format: functional, organism-based. Set-up: dose 30 mg/kg. The gist of the method:
as §3

Data set [19] concerns Mus musculus. The data set can be described thus: Anticonvulsant activity in albino mouse assessed as protection against maximal electroshock-induced seizures at 300 mg/kg, ip after 0.5 hrs. The arrangement: dose 300 mg/kg. Format: functional, organism-based. The gist of the method:
as §3

In data set [20] the test system is Mus musculus. In words: Anticonvulsant activity in albino mouse assessed as protection against maximal electroshock-induced seizures at 100 mg/kg, ip after 0.5 hrs. Format: functional, organism-based. Set-up: dose 100 mg/kg. The method in brief: as §3
In data set [21] the test system is Mus musculus. The data set can be described thus: Anticonvulsant activity in albino mouse assessed as protection against maximal electroshock-induced seizures at 30 mg/kg, ip after 0.5 hrs. Format: functional, organism-based. Set-up: dose 30 mg/kg. The gist of the method:
as §3

Data set [22] concerns Mus musculus. The data set can be described thus: Neurotoxicity in albino mouse assessed as minimal motor impairment at 30 mg/kg, ip after 0.5 hrs by rotorod test. Format: toxicity, organism-based. Conditions: in vivo. Set-up: dose 30 mg/kg, route intraperitoneal. The method in brief:
as §1

The subject of data set [23] is Rattus norvegicus. In words: Neurotoxicity in Sprague-Dawley rat assessed as minimal motor impairment at 30 mg/kg, po after 1 hr by rotorod test. The settings on record: in vivo.
The test system of data set [24] is Rattus norvegicus. In words: Neurotoxicity in Sprague-Dawley rat assessed as minimal motor impairment at 30 mg/kg, po after 4 hrs by rotorod test. The settings on record: in vivo.
In data set [25] the test system is Rattus norvegicus. The data set can be described thus: Neurotoxicity in Sprague-Dawley rat assessed as minimal motor impairment at 30 mg/kg, po after 2 hrs by rotorod test. The settings on record: in vivo.
Data set [26] concerns Rattus norvegicus. In words: Neurotoxicity in Sprague-Dawley rat assessed as minimal motor impairment at 30 mg/kg, po after 0.5 hrs by rotorod test. Conditions: in vivo.
In data set [27] the test system is Rattus norvegicus. The data set can be described thus: Neurotoxicity in Sprague-Dawley rat assessed as minimal motor impairment at 30 mg/kg, po after 0.25 hrs by rotorod test. Conditions: in vivo.
The subject of data set [28] is Mus musculus. The data set can be described thus: Neurotoxicity in albino mouse assessed as minimal motor impairment at 300 mg/kg, ip after 4 hrs by rotorod test. Format: toxicity, organism-based. Conditions: in vivo. Set-up: dose 300 mg/kg, route intraperitoneal. The method in brief: as §1
Data set [29] concerns Mus musculus. The data set can be described thus: Neurotoxicity in albino mouse assessed as minimal motor impairment at 100 mg/kg, ip after 1 hr by rotorod test. Format: toxicity, organism-based. Set-up: dose 100 mg/kg, route intraperitoneal. The settings on record: in vivo. The gist of the method:
as §1

Data set [30] has as its system Mus musculus. In words: Neurotoxicity in albino mouse assessed as minimal motor impairment at 100 mg/kg, ip after 0.25 hrs by rotorod test. Format: toxicity, organism-based. The arrangement: dose 100 mg/kg, route intraperitoneal. Conditions: in vivo. The gist of the method:
as §1

Data set [31] deals with Mus musculus. In words: Anticonvulsant activity in albino mouse assessed as protection against maximal electroshock-induced seizures at 100 mg/kg, ip after 1 hr. Format: functional, organism-based. Set-up: dose 100 mg/kg. The gist of the method:
as §3

The subject of data set [32] is Mus musculus. In words: Anticonvulsant activity in albino mouse assessed as protection against maximal electroshock-induced seizures at 100 mg/kg, ip after 0.25 hrs. Format: functional, organism-based. Set-up: dose 100 mg/kg. The method in brief: as §3

The source made the active and inactive calls.

A word on the TD50: it is the 50% point of the dose-response relation for the toxic effect studied. For orientation: ED50 means the dose at which the effect has come halfway, by size or by number of responders. For the compound `CCC(CO)NCc1ccc2oc3cc(OC)ccc3c(=O)c2c1` (racemic), in [1], the TD50 at 1 h came out at 213 mg/kg. For the same compound, the “Ratio TD50/ED50” value with Mus musculus [2] is under 0.43; in the data set filed under Mus musculus [4], 2.66. For the same compound, the results for the ED50 in the data set on Mus musculus [3] and in the data set on Mus musculus [5] were over 500 mg/kg and 80 mg/kg, respectively. The result in the data set with Rattus norvegicus [6], with Mus musculus [10], in the data set with Mus musculus [11], with Mus musculus [12], in the data set with Mus musculus [13] and in the data set with Mus musculus [14] was inactive. In addition, the outcome in the data set on Mus musculus [15], in the data set with Mus musculus [17], with Mus musculus [18] and with Mus musculus [21] was inactive. In addition, the Activity result with Mus musculus [7], in the data set with Mus musculus [8], in the data set on Mus musculus [9], in the data set on Mus musculus [22], with Rattus norvegicus [23] and in the data set with Rattus norvegicus [24] was “Non-toxic” in each case. Further, the Activity result in the data set with Rattus norvegicus [25], with Rattus norvegicus [26] and with Rattus norvegicus [27] was “Non-toxic” throughout. Besides, the result in the data set with Mus musculus [16], in the data set with Mus musculus [19] and in the data set with Mus musculus [20] was Active.
As for `COc1ccc2c(=O)c3cccc(CN(C)C(C)CO)c3oc2c1` (racemic), the Activity result in the data set with Mus musculus [28], in the data set on Mus musculus [7], with Mus musculus [29] and in the data set on Mus musculus [30] was “Non-toxic” each time. Also, the result with Mus musculus [11], in the data set on Mus musculus [12], in the data set with Mus musculus [14], with Mus musculus [15], with Mus musculus [17] and in the data set with Mus musculus [18] was inactive. In addition, the result with Mus musculus [31], in the data set with Mus musculus [20], in the data set with Mus musculus [21] and in the data set on Mus musculus [32] was inactive. Further, the outcome in the data set on Mus musculus [16] and in the data set with Mus musculus [19] was Active.
